Key:
[1] = target: Human immunodeficiency virus type 1 integrase (Human immunodeficiency virus 1, UniProt Q7ZJM1); assay: Inhibition of HIV1 integrase strand transfer activity
[2] = Clearance in Sprague-Dawley rat at 1 mg/kg, iv after 4 hrs; type: ADME, organism-based; details: in vivo
Outline: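 Male Sprague-Dawley rats given 1 mpk IV in PEG400/ethanol (90:10); blood sampled at 5 and 30 min and 1, 2 and 4 h post-dose; clearance from plasma profile.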

[3] = Aqueous solubility of the compound; type: physicochemical
Outline: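 Aqueous solubility measured at pH 2.3, 6.1, 7.3 and 8.5, in µg/mL.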

Chain of Human immunodeficiency virus type 1 integrase (Q7ZJM1 whole entry): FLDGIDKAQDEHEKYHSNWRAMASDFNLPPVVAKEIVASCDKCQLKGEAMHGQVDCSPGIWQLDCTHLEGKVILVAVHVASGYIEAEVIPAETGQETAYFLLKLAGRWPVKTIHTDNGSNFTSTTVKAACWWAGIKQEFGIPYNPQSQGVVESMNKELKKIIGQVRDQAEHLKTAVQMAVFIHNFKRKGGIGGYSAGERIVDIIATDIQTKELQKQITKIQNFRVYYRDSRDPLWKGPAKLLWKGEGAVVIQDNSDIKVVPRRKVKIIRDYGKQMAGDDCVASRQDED

| IC50 [1] [nM] | clearance [2] [mL/min/kg] | solubility [3] [µg/mL] | SMILES |
| --- | --- | --- | --- |
| 2 | 17 | ≤ 5 | Cc1cc(CNC(=O)c2nc3n(c(=O)c2O)CCCC32CCCC2)ccc1F |
| 11 |  | ≤ 5 | O=C(NCc1ccc(F)cc1S(=O)(=O)N1CCOCC1)c1nc2n(c(=O)c1O)CCCC21CCCC1 |
| 10 |  |  | CC1(C)OCCn2c1nc(C(=O)NCc1ccc(F)cc1Cl)c(O)c2=O |
| 6 | 6.9 |  | CC1(C)OCCn2c1nc(C(=O)NCc1ccc(F)cc1S(C)(=O)=O)c(O)c2=O |

— ChEMBL document CHEMBL4118197, “The discovery and preclinical evaluation of BMS-707035, a potent HIV-1 integrase strand transfer inhibitor” (Bioorg Med Chem Lett, 2018)
